From ChEMBL document CHEMBL1165950, “Design and synthesis of new potent anticancer pyrazoles with high FLT3 kinase inhibitory selectivity” (Bioorg Med Chem, 2010)

How the values were obtained:
Type in all cases: functional
PC-3 = experiment: Cytotoxicity against human PC3 cells assessed as cell growth at 10 uM; details: read-out: Activity
In short: (§1)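 NCI-60 screen: cells grown in RPMI 1640 with 5% FBS and 2 mM L-glutamine, plated at 5000–40,000 cells/well according to doubling time, and preincubated 24 h at 37 °C, 5% CO2. The single 10 µM dose (DMSO stock) was added, then incubated 48 h. Cells were TCA-fixed and stained with 0.4% SRB, read at 515 nm, and growth % calculated against time-zero and control plates.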

MOLT-4 = experiment: Cytotoxicity against human MOLT4 cells assessed as cell growth at 10 uM; details: read-out: Activity; in short: as §1
A549 = experiment: Cytotoxicity against human A549 cells assessed as cell growth at 10 uM; details: read-out: Activity
In short: (§2)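 Single-dose NCI-60 screen at 10 µM. Cells were grown in RPMI 1640 with 5% FBS and 2 mM L-glutamine, then treated for 48 h at 37 °C. Protein was measured by SRB staining with absorbance at 515 nm. Percentage growth was recorded, and inhibition percentage was calculated as 100 minus growth percentage.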

MDA-MB-231 = experiment: Cytotoxicity against human MDA-MB-231 cells assessed as cell growth at 10 uM; details: read-out: Activity; in short: as §1
[1] = Cytotoxicity against human […] cells assessed as cell growth at 10 uM; details: read-out: Activity; in short: as §1
DU-145 = experiment: Cytotoxicity against human DU145 cells assessed as cell growth at 10 uM; details: read-out: Activity; in short: as §2
BT-549 = experiment: Cytotoxicity against human BT549 cells assessed as cell growth at 10 uM; details: read-out: Activity; in short: as §2
K562 = experiment: Cytotoxicity against human K562 cells assessed as cell growth at 10 uM; details: read-out: Activity; in short: as §2
SF-268 = experiment: Cytotoxicity against human SF268 cells assessed as cell growth at 10 uM; details: read-out: Activity; in short: as §1
HL-60(TB) = experiment: Cytotoxicity against human HL-60(TB) cells assessed as cell growth at 10 uM; details: read-out: Activity
In short: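 NCI 60-cell panel screen at a single concentration of 10 µM. Cells are grown in RPMI 1640 with 5% FBS and 2 mM L-glutamine and read by SRB protein staining at 515 nm. Percent growth is measured relative to time-zero and untreated controls; inhibition % is 100 minus growth %.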

HCT-15 = experiment: Cytotoxicity against human HCT15 cells assessed as cell growth at 10 uM; details: read-out: Activity; in short: as §2
CAKI-1 = experiment: Cytotoxicity against human Caki1 cells assessed as cell growth at 10 uM; details: read-out: Activity; in short: as §2
M14 = experiment: Cytotoxicity against human M14 cells assessed as cell growth at 10 uM; details: read-out: Activity; in short: as §1
SW-620 = experiment: Cytotoxicity against human SW620 cells assessed as cell growth at 10 uM; details: read-out: Activity; in short: as §1
HT-29 = experiment: Cytotoxicity against human HT-29 cells assessed as cell growth at 10 uM; details: read-out: Activity; in short: as §2
[2] = Cytotoxicity against human Hs 578T cells assessed as cell growth at 10 uM; details: read-out: Activity; in short: as §2
OVCAR-4 = experiment: Cytotoxicity against human OVCAR4 cells assessed as cell growth at 10 uM; details: read-out: Activity; in short: as §1
MDA-MB-435 = experiment: Cytotoxicity against human MDA-MB-435 cells assessed as cell growth at 10 uM; details: read-out: Activity; in short: as §1
786-0 = experiment: Cytotoxicity against human 786-0 cells assessed as cell growth at 10 uM; details: read-out: Activity; in short: as §2
CCRF-CEM = experiment: Cytotoxicity against human CCRF-CEM cells assessed as cell growth at 10 uM; details: read-out: Activity; in short: as §2
COLO 205 = experiment: Cytotoxicity against human COLO205 cells assessed as cell growth at 10 uM; details: read-out: Activity; in short: as §2
UACC-257 = experiment: Cytotoxicity against human UACC257 cells assessed as cell growth at 10 uM; details: read-out: Activity; in short: as §1
ACHN = experiment: Cytotoxicity against human ACHN cells assessed as cell growth at 10 uM; details: read-out: Activity; in short: as §2
HCT-116 = experiment: Cytotoxicity against human HCT116 cells assessed as cell growth at 10 uM; details: read-out: Activity; in short: as §2
SK-MEL-28 = experiment: Cytotoxicity against human SK-MEL-28 cells assessed as cell growth at 10 uM; details: read-out: Activity; in short: as §1
EKVX = experiment: Cytotoxicity against human EKVX cells assessed as cell growth at 10 uM; details: read-out: Activity; in short: as §2
KM12 = experiment: Cytotoxicity against human KM12 cells assessed as cell growth at 10 uM; details: read-out: Activity; in short: as §1
MCF7 = experiment: Cytotoxicity against human MCF7 cells assessed as cell growth at 10 uM; details: read-out: Activity; in short: as §1
OVCAR-3 = experiment: Cytotoxicity against human OVCAR-3 cells assessed as cell growth at 10 uM; details: read-out: Activity; in short: as §1
SNB-19 = experiment: Cytotoxicity against human SNB19 cells assessed as cell growth at 10 uM; details: read-out: Activity; in short: as §1
U-251 = experiment: Cytotoxicity against human U251 cells assessed as cell growth at 10 uM; details: read-out: Activity; in short: as §1
NCI-H460 = experiment: Cytotoxicity against human NCI-H460 cells assessed as cell growth at 10 uM; details: read-out: Activity; in short: as §1
SR = experiment: Cytotoxicity against human SR cells assessed as cell growth at 10 uM; details: read-out: Activity; in short: as §1
OVCAR-5 = experiment: Cytotoxicity against human OVCAR5 cells assessed as cell growth at 10 uM; details: read-out: Activity; in short: as §1
HOP-62 = experiment: Cytotoxicity against human HOP62 cells assessed as cell growth at 10 uM; details: read-out: Activity; in short: as §2
MDA-MB-468 = experiment: Cytotoxicity against human MDA-MB-468 cells assessed as cell growth at 10 uM; details: read-out: Activity; in short: as §1
OVCAR-8 = experiment: Cytotoxicity against human OVCAR8 cells assessed as cell growth at 10 uM; details: read-out: Activity; in short: as §1
RXF 393 = experiment: Cytotoxicity against human RXF393 cells assessed as cell growth at 10 uM; details: read-out: Activity; in short: as §1
NCI-H23 = experiment: Cytotoxicity against human NCI-H23 cells assessed as cell growth at 10 uM; details: read-out: Activity; in short: as §1
SNB-75 = experiment: Cytotoxicity against human SNB75 cells assessed as cell growth at 10 uM; details: read-out: Activity; in short: as §1
T47D = experiment: Cytotoxicity against human T47D cells assessed as cell growth at 10 uM; details: read-out: Activity; in short: as §1
IGROV-1 = experiment: Cytotoxicity against human IGROV1 cells assessed as cell growth at 10 uM; details: read-out: Activity; in short: as §2
SK-OV-3 = experiment: Cytotoxicity against human SKOV3 cells assessed as cell growth at 10 uM; details: read-out: Activity; in short: as §1
SK-MEL-5 = experiment: Cytotoxicity against human SK-MEL-5 cells assessed as cell growth at 10 uM; details: read-out: Activity; in short: as §1
Malme-3M = experiment: Cytotoxicity against human MALME-3M cells assessed as cell growth at 10 uM; details: read-out: Activity; in short: as §1
A498 = experiment: Cytotoxicity against human A498 cells assessed as cell growth at 10 uM; details: read-out: Activity; in short: as §2
UO-31 = experiment: Cytotoxicity against human UO31 cells assessed as cell growth at 10 uM; details: read-out: Activity; in short: as §1
SN12C = experiment: Cytotoxicity against human SN12C cells assessed as cell growth at 10 uM; details: read-out: Activity; in short: as §1
HOP-92 = experiment: Cytotoxicity against human HOP92 cells assessed as cell growth at 10 uM; details: read-out: Activity; in short: as §2
NCI-H522 = experiment: Cytotoxicity against human NCI-H522 cells assessed as cell growth at 10 uM; details: read-out: Activity; in short: as §1
SK-MEL-2 = experiment: Cytotoxicity against human SK-MEL-2 cells assessed as cell growth at 10 uM; details: read-out: Activity; in short: as §1
SF-539 = experiment: Cytotoxicity against human SF539 cells assessed as cell growth at 10 uM; details: read-out: Activity; in short: as §1
LOX IMVI = experiment: Cytotoxicity against human LOXIMVI cells assessed as cell growth at 10 uM; details: read-out: Activity; in short: as §1
SF-295 = experiment: Cytotoxicity against human SF295 cells assessed as cell growth at 10 uM; details: read-out: Activity; in short: as §1
NCI-H322M = experiment: Cytotoxicity against human NCI-H322M cells assessed as cell growth at 10 uM; details: read-out: Activity; in short: as §1
HCC 2998 = experiment: Cytotoxicity against human HCC2998 cells assessed as cell growth at 10 uM; details: read-out: Activity; in short: as §2
UACC-62 = experiment: Cytotoxicity against human UACC62 cells assessed as cell growth at 10 uM; details: read-out: Activity; in short: as §1
TK-10 = experiment: Cytotoxicity against human TK10 cells assessed as cell growth at 10 uM; details: read-out: Activity; in short: as §1
NCI/ADR-RES = experiment: Cytotoxicity against human NCI/ADR-RES cells assessed as cell growth at 10 uM; details: read-out: Activity; in short: as §1
[3] = Growth inhibition of human NCI60 cells at 10 uM after 48 hrs by sulforhodamine B assay relative to control; details: NCI60, 48 h, read-out: GI
In short: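 Single-dose NCI screen at 10 µM across the 60-line panel, 48 h exposure at 37 °C after a 24 h preincubation. Adherent cells were fixed with cold TCA and stained with 0.4% SRB, and absorbance was read at 515 nm. Inhibition % was taken as 100 minus growth %, and the mean across all lines was reported.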

NCI-H226 = experiment: Cytotoxicity against human NCI-H226 cells assessed as cell growth at 10 uM; details: read-out: Activity; in short: as §1

COc1cc(C)cc(-c2nn(CC#N)cc2-c2ccnc(-c3cccc(NC(C)=O)c3)c2)c1
growth at 10 µM (PC-3): 85.8%
growth at 10 µM (MOLT-4): 82.8%
growth at 10 µM (A549): 86.7%
growth at 10 µM (MDA-MB-231): 86.5%
growth at 10 µM [1]: 73.9%
growth at 10 µM (DU-145): 105%
growth at 10 µM (BT-549): 79.1%
growth at 10 µM (K562): 86.4%
growth at 10 µM (SF-268): 97.3%
growth at 10 µM (HL-60(TB)): 74.9%
growth at 10 µM (HCT-15): 94.5%
growth at 10 µM (CAKI-1): 77.3%
growth at 10 µM (M14): 96.3%
growth at 10 µM (SW-620): 104%
growth at 10 µM (HT-29): 99.4%
growth at 10 µM [2]: 99%
growth at 10 µM (OVCAR-4): 99.7%
growth at 10 µM (MDA-MB-435): 99.6%
growth at 10 µM (786-0): 84%
growth at 10 µM (CCRF-CEM): 83.9%
growth at 10 µM (COLO 205): 93.5%
growth at 10 µM (UACC-257): 89.7%
growth at 10 µM (ACHN): 88%
growth at 10 µM (HCT-116): 96.4%
growth at 10 µM (SK-MEL-28): 104%
growth at 10 µM (EKVX): 101%
growth at 10 µM (KM12): 109%
growth at 10 µM (MCF7): 85%
growth at 10 µM (OVCAR-3): 109%
growth at 10 µM (SNB-19): 89.6%
growth at 10 µM (U-251): 94.3%
growth at 10 µM (NCI-H460): 107%
growth at 10 µM (SR): 80.9%
growth at 10 µM (OVCAR-5): 91.6%
growth at 10 µM (HOP-62): 98.5%
growth at 10 µM (MDA-MB-468): 82.8%
growth at 10 µM (OVCAR-8): 88%
growth at 10 µM (RXF 393): 81.5%
growth at 10 µM (NCI-H23): 95.3%
growth at 10 µM (SNB-75): 72.4%
growth at 10 µM (T47D): 79.3%
growth at 10 µM (IGROV-1): 98.4%
growth at 10 µM (SK-OV-3): 93.3%
growth at 10 µM (SK-MEL-5): 36.9%
growth at 10 µM (Malme-3M): 108%
growth at 10 µM (A498): 74.2%
growth at 10 µM (UO-31): 63.6%
growth at 10 µM (SN12C): 83%
growth at 10 µM (HOP-92): 79.6%
growth at 10 µM (NCI-H522): 82.5%
growth at 10 µM (SK-MEL-2): 92.1%
growth at 10 µM (SF-539): 84.5%
growth at 10 µM (LOX IMVI): 97.5%
growth at 10 µM (SF-295): 102%
growth at 10 µM (NCI-H322M): 96.9%
growth at 10 µM (HCC 2998): 101%
growth at 10 µM (UACC-62): 81.7%
growth at 10 µM (TK-10): 87.1%
growth at 10 µM (NCI/ADR-RES): 87.3%
inhibition of growth at 10 µM [3]: 1.18%
growth at 10 µM (NCI-H226): 93.1%
